Calls of active or inactive are those of the source. No cut-off for these calls is given here.
What was measured:
[1] = target: T1, Phosphatidylinositol 4,5-bisphosphate 3-kinase catalytic subunit alpha isoform (Homo sapiens, UniProt P42336); assay: Binding affinity to human PI3Kalpha after 1 hr by KINOMEscan assay
[2] = target: Phosphatidylinositol 4,5-bisphosphate 3-kinase catalytic subunit beta isoform (Homo sapiens, UniProt P42338); assay: Binding affinity to human PI3Kbeta after 1 hr by KINOMEscan assay
[3] = target: T2, Phosphatidylinositol 4,5-bisphosphate 3-kinase catalytic subunit gamma isoform (Homo sapiens, UniProt P48736); assay: Binding affinity to human PI3Kgamma after 1 hr by KINOMEscan assay
[4] = target: Tyrosine-protein kinase Lck (Homo sapiens, UniProt P06239); assay: Binding affinity to human LCK after 1 hr by KINOMEscan assay
[5] = target: Aurora kinase B (Homo sapiens) (UniProt Q96GD4); assay: Binding affinity to human AURKB at 1 uM after 1 hr by KINOMEscan assay
In short: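 KINOMEscan competition binding profiling across 97 kinases. Affinity expressed as percent of control.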

[6] = target: Mitogen-activated protein kinase 8 (Homo sapiens) (UniProt P45983); assay: Binding affinity to human JNK1 at 1 uM after 1 hr by KINOMEscan assay
[7] = target: Mitogen-activated protein kinase 10 (Homo sapiens) (UniProt P53779); assay: Binding affinity to human JNK3 at 1 uM after 1 hr by KINOMEscan assay
[8] = Inhibition of PI3K in human HeLa cells assessed as reduction in EGF-stimulated AKT phosphorylation at S473 preincubated for 10 mins followed by EGF stimulation measured after 5 mins by Western blot analysis; assay type: cell-based
In short: (§1)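 HeLa cells were serum-starved overnight, pretreated with compound for 10 min, then stimulated with 10 ng mL-1 EGF for 5 min. Lysis was in boiling SDS sample buffer, with protein quantified at 660 nm. Equal protein was resolved by SDS-PAGE and Western blotted for pEGFR Tyr1068, pAKT Ser473/Thr308, and pERK1/2 Thr202/Tyr204 with total proteins and GAPDH, detected by ECL.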

[9] = Inhibition of PI3K in human HeLa cells assessed as reduction in EGF-stimulated AKT phosphorylation at T308 preincubated for 10 mins followed by EGF stimulation measured after 5 mins by Western blot analysis; assay type: cell-based; in short: as §1
[10] = target: Epidermal growth factor receptor (Homo sapiens) (UniProt P00533); assay: Inhibition of EGFR in human HeLa cells assessed as reduction in EGF-stimulated ERK1/2 phosphorylation at T202/Y204 at 0.3 to 100 nM preincubated for 10 mins followed by EGF stimulation measured after 5 mins by Western blot analysis; assay type: cell-based; in short: as §1
[11] = target: Epidermal growth factor receptor (Homo sapiens) (UniProt P00533); assay: Inhibition of EGFR in human HeLa cells assessed as reduction in EGF-stimulated EGFR phosphorylation at 0.3 to 100 nM preincubated for 10 mins followed by EGF stimulation measured after 5 mins by Western blot analysis; assay type: cell-based; in short: as §1
[12] = tested on: Panel NCI-60 (60 carcinoma cell lines); assay: Growth inhibition of human NCI60 cells after 48 hrs by sulforhodamine B assay; assay type: functional
In short: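 NCI 60-cell line panel (leukemia, NSCLC, colon, CNS, melanoma, ovarian, renal, prostate, breast). 5-point dose-response curves with top concentration 50 µM. GI50, TGI and LC50 were calculated from the curves.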

[13] = target: T1, Phosphatidylinositol 4,5-bisphosphate 3-kinase catalytic subunit alpha isoform; assay: Binding affinity to human PI3Kalpha equilibrate for 6 hrs by scan-kinetic platform assay
In short: (§2)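 scanKINETIC format on PI3Kα and PI3Kγ. […] Arm C: equilibrated 1 h. Arm B: equilibrated 1 h, diluted 30-fold, then re-equilibrated. Arm D: diluted immediately, then equilibrated. Kd compared with and without the dilution step to judge reversibility.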

[14] = target: T1, Phosphatidylinositol 4,5-bisphosphate 3-kinase catalytic subunit alpha isoform; assay: Binding affinity to human PI3Kalpha equilibrate for 1 hr followed by 30 fold dilution and re-equilibrate for 5 hrs by scan-kinetic platform assay; in short: as §2
[15] = target: T1, Phosphatidylinositol 4,5-bisphosphate 3-kinase catalytic subunit alpha isoform; assay: Binding affinity to human PI3Kalpha equilibrate for 1 hr by scan-kinetic platform assay; in short: as §2
[16] = target: T1, Phosphatidylinositol 4,5-bisphosphate 3-kinase catalytic subunit alpha isoform; assay: Binding affinity to human PI3Kalpha diluted 30 fold and equilibrate for 6 hrs by scan-kinetic platform assay; in short: as §2
[17] = target: T2, Phosphatidylinositol 4,5-bisphosphate 3-kinase catalytic subunit gamma isoform; assay: Binding affinity to human PI3Kgamma equilibrate for 6 hrs by scan-kinetic platform assay; in short: as §2
[18] = target: T2, Phosphatidylinositol 4,5-bisphosphate 3-kinase catalytic subunit gamma isoform; assay: Binding affinity to human PI3Kgamma equilibrate for 1 hr followed by 30 fold dilution and re-equilibrate for 5 hrs by scan-kinetic platform assay; in short: as §2
[19] = target: T2, Phosphatidylinositol 4,5-bisphosphate 3-kinase catalytic subunit gamma isoform; assay: Binding affinity to human PI3Kgamma diluted 30 fold and equilibrate for 6 hrs by scan-kinetic platform assay; in short: as §2
[20] = target: T3, PI3-kinase p110-alpha/p85-alpha (Homo sapiens) (UniProt P27986+P42336); assay: Binding affinity to PI3Kalpha/p85alpha (unknown origin) assessed as covalent modification at Lys802 residue at 4 uM after 2 mins by tandem MS/MS method; assay type: protein-complex assay
In short: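 Recombinant PI3Kα (p110α/p85α) at 2 μM mixed with 4 μM inhibitor in 10 mM HEPES pH 7.5, 100 mM NaCl, 5% DMSO. Timepoints quenched by unfolding in ice-cold 2 M guanidine-HCl/3% formic acid, snap-frozen in liquid N2, stored at −80 °C. Analysed by LC-MS/MS; mass shift of the modified peptide read out.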

[21] = target: T3, PI3-kinase p110-alpha/p85-alpha (Homo sapiens); assay: Binding affinity to PI3Kalpha/p85alpha (unknown origin) assessed as covalent modification at Lys802 residue at 4 uM measured for 3/300 secs by hydrogen-deuterium exchange mass spectrometry; assay type: protein-complex assay
In short: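 PI3Kα (p110α/p85α) preincubated 30 min at 2 μM with 4 μM inhibitor or DMSO (5% final). Diluted to 0.4 μM in 50 μL for deuterium exchange at 3 s on ice and 300 s at 20 °C. Quenched with ice-cold 2 M guanidine-HCl/3% formic acid, then UPLC-TOF-MS. Peptide changes >5% and >0.4 Da with paired t-test p<0.01 taken as significant.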

T1 sequence (P42336 whole entry, canonical isoform): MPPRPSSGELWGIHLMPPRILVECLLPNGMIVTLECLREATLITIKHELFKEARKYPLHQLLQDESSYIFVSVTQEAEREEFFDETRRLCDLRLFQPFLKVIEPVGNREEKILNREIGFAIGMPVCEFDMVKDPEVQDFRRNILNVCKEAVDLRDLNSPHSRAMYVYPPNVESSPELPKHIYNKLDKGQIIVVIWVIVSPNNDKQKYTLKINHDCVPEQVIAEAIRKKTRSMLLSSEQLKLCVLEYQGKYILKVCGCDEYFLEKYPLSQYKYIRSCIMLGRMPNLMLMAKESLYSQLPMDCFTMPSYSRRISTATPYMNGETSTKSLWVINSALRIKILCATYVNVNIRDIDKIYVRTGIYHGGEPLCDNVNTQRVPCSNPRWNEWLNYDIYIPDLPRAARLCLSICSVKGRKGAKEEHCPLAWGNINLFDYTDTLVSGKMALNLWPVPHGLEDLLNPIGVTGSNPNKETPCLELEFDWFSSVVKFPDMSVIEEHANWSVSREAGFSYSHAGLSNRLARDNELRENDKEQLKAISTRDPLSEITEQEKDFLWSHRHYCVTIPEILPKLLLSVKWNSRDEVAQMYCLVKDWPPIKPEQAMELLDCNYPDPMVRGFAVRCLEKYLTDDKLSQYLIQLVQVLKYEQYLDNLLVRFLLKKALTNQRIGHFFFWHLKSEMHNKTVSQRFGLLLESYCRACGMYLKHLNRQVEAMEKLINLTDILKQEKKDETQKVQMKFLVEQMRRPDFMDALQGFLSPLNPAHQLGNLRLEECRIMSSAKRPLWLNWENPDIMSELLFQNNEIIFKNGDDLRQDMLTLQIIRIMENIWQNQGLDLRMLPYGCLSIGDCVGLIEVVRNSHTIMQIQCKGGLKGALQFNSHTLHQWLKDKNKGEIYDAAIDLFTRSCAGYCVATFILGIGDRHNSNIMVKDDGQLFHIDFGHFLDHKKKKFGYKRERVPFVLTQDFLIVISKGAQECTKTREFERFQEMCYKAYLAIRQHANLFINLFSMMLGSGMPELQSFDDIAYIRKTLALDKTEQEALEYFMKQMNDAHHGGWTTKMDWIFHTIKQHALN
T2 sequence (P48736 whole entry, canonical isoform): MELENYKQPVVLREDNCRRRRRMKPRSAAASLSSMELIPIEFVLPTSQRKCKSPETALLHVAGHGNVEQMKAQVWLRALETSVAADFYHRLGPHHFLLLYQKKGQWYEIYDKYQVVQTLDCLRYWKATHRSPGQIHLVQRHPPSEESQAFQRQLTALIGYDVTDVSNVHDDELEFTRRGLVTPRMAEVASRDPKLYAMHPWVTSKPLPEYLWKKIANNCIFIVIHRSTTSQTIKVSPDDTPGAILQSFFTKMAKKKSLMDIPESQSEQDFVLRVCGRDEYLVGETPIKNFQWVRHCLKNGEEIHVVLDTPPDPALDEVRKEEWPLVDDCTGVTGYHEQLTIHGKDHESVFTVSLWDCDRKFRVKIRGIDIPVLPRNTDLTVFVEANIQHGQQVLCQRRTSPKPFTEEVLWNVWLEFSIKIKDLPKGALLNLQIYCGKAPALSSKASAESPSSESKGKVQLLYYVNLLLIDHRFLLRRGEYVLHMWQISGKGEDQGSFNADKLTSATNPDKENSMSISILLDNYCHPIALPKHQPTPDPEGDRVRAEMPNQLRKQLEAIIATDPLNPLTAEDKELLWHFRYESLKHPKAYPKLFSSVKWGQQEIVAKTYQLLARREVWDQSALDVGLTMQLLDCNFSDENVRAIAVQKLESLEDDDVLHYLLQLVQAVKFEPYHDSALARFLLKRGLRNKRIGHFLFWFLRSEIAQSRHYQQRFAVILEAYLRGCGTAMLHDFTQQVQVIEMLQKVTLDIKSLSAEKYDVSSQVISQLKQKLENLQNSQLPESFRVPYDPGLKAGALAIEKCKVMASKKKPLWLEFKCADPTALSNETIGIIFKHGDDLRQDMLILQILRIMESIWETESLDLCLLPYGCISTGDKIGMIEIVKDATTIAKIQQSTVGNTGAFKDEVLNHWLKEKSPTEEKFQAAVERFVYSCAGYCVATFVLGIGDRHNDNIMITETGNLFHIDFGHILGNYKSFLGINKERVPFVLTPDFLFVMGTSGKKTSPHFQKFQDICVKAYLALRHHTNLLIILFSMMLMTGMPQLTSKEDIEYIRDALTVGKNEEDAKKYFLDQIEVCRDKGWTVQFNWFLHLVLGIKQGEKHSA
Sequence of Epidermal growth factor receptor (Homo sapiens) (P00533 whole entry): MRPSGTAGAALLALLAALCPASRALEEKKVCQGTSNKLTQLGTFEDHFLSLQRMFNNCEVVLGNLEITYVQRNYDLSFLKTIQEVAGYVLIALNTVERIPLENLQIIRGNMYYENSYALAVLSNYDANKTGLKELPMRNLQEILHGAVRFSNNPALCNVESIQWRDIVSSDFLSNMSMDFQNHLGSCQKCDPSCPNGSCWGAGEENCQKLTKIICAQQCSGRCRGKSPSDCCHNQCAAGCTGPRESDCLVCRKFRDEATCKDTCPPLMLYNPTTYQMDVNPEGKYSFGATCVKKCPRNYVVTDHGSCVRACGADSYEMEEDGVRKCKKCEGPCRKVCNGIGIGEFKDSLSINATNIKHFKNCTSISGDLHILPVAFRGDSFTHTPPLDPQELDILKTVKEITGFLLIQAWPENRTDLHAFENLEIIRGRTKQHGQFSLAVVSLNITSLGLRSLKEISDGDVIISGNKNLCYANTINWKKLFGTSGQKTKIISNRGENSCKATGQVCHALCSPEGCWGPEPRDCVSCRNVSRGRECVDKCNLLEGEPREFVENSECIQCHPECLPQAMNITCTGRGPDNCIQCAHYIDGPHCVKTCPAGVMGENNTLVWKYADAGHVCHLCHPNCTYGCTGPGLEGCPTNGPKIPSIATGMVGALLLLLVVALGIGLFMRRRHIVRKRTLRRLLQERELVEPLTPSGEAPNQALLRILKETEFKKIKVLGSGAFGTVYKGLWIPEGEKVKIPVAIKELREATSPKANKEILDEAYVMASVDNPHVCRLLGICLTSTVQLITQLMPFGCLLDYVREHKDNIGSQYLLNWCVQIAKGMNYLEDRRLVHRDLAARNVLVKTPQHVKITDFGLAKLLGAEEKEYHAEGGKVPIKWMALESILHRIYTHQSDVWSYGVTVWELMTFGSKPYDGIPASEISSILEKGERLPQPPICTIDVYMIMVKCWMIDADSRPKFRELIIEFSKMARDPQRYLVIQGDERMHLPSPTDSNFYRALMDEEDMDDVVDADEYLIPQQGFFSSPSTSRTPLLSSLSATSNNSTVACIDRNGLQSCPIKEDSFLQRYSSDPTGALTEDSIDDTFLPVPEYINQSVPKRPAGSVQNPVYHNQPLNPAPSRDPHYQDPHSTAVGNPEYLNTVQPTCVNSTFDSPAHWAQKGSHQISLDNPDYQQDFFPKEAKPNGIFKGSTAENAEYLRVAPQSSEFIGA
Sequence of Mitogen-activated protein kinase 10 (Homo sapiens) (P53779 whole entry): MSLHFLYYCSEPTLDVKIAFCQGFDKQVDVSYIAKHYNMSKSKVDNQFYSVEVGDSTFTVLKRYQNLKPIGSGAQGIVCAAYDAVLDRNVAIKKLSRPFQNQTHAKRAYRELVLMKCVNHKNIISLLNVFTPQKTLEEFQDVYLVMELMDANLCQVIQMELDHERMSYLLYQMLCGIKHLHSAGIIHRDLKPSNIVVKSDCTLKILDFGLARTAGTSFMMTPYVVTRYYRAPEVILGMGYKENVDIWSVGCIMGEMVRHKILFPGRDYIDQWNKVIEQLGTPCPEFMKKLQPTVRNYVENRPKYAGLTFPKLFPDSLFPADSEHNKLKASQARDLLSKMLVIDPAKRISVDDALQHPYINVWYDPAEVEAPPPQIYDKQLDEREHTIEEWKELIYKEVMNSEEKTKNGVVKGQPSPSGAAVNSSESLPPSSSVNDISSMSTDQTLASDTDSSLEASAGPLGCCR
Sequence of Mitogen-activated protein kinase 8 (Homo sapiens) (P45983 whole entry): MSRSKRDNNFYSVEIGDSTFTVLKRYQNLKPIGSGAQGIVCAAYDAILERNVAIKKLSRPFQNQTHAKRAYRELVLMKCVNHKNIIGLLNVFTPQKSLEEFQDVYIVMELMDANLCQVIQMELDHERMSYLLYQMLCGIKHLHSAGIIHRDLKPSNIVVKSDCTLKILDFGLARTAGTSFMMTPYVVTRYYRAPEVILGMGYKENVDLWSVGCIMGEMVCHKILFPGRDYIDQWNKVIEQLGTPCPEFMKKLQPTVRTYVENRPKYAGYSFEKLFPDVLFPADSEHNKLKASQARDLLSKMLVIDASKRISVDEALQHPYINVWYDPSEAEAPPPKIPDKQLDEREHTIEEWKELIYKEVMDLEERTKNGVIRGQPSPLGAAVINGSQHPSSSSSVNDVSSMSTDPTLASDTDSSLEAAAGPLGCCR
Sequence of Tyrosine-protein kinase Lck (P06239 whole entry): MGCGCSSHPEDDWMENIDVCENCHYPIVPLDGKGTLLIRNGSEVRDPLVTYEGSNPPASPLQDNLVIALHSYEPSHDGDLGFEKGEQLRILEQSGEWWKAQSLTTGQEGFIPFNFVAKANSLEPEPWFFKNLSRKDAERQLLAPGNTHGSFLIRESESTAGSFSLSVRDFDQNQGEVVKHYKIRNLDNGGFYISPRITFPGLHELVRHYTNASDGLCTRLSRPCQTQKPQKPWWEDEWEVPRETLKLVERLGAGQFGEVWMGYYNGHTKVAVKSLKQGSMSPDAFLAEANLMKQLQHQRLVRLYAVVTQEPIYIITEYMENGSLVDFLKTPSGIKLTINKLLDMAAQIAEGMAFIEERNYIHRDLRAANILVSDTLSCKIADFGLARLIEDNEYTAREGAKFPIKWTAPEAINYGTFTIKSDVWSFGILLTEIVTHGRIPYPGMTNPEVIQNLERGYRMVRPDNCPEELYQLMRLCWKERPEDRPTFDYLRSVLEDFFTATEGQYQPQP

- Kd [1]: 0.88 nM
- Kd [2]: 5.7 nM
- Kd [3]: 3.5 nM
- Kd [4]: 4600 nM
- Activity [5]: Active
- Activity [6]: Active
- Activity [7]: Active
- IC50 [8]: 3 nM
- IC50 [9]: 3 nM
- inhibition [10]: inactive
- inhibition [11]: inactive
- Kd [13]: 0.43 to 0.45 nM
- Kd [14]: 0.56 to 0.72 nM
- Kd [15]: 0.65 to 0.68 nM
- Kd [16]: 18 to 20 nM
- Kd [17]: 1.9 to 2 nM
- Kd [18]: 4.4 to 7.3 nM
- Kd [19]: 80 to 100 nM
- Activity [20]: Active
- Activity [21]: Active
SMILES: CO/C=C/C(=O)c1cc2c3c(c(N)cc(NC(=O)C(C)C)c3n1)N=C2
- GI50 [12]: 6 to 840 nM
